By inhibition in vivo is commonly meant the change of the read-out against control, counted positive when it falls. The low end stands for little suppression, the high end for strong suppression.

Assay type in all cases: functional
What all share (details): route oral

The test system of test [1] is Rattus norvegicus. In words: Compound was tested for the inhibition of rat reversed passive Arthus pleurisy after peroral administration of 100 mg/kg dose at 3.22*10e6 no of cells with 3.86*10e6 cells of control. The gist of the method: (§1)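 Male Wistar rats (about 250 g) were given compound orally before the antiserum. Under ether anesthesia, 0.2 mL rabbit anti-egg albumin antiserum was injected intrapleurally. After 30 min, egg albumin (15 mg/100 g body weight in 0.1 mL saline) was given iv. Rats were killed 4.5 h later and the thoracic cavity was rinsed with 5 mL saline. Exudate volume and infiltrated cell number were measured, with inhibition % versus controls as mean ± SEM.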

Test [2] has as its system Rattus norvegicus. As to the kind of experiment: Antiinflammatory activity on Carrageenan rat's paw edema(CPE) after peroral administration of 100 mg/kg dose with control swelling of 90.0%.
Test [3] has as its system Rattus norvegicus. As to the kind of experiment: Antiinflammatory activity on Zymosan-induced rat's paw edema(ZPE) after peroral administration of 100 mg/kg dose with control swelling of 85.5%. The essentials: (§2)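 Male Wistar rats weighing about 150 g were dosed orally with compound suspended in 5% arabic gum. 1 h later, 1% zymosan in 0.1 mL saline was injected subplantarly into the hind paw. Paw volume was measured by plethysmograph before dosing and 4 h after zymosan, with edema as the volume difference. Inhibition % was derived from mean swelling versus the control group.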

The subject of test [4] is Rattus norvegicus. As to the kind of experiment: Inhibition of carrageenan-induced rat's paw edema (CPE) after peroral administration of 100 mg/kg dose. The gist of the method:
(§3)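 Male Wistar rats (about 150 g) were dosed orally with compound suspended in 5% arabic gum, 1 h before a subplantar hind-paw injection of 0.1 mL saline. The irritant was 1% zymosan for 33 or 1% λ-carrageenin for 34. Paw volume was measured by plethysmograph before dosing and at 4 h (zymosan) or 3 h (carrageenin). Swelling is relative to initial volume, as mean ± SEM. % inhibition is versus the control group's mean swelling.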
A general note: Carrageenan injected into the paw causes an acute inflammation.

Test [5] deals with Rattus norvegicus. In words: Inhibition of Zymosan-induced rat's paw edema(ZPE) after peroral administration of 100 mg/kg dose. The gist of the method:
as §3

In test [6] the test system is Rattus norvegicus. As to the kind of experiment: Compound was tested for the inhibition of rat reversed passive Arthus pleurisy after peroral administration of 100 mg/kg dose at 0.82 mL of exudate volume with 0.86 mL of control (injected intrapleurally). The essentials: as §1
For test [7], the system named is Rattus norvegicus. As to the kind of experiment: Antiinflammatory activity on Zymosan-induced rat's paw edema(ZPE) after peroral administration of 30 mg/kg dose with control swelling of 66.9%. The gist of the method:
as §2

The subject of test [8] is Rattus norvegicus. In words: Compound was tested for the inhibition of rat reversed passive Arthus pleurisy after peroral administration of 100 mg/kg dose at 0.12 mL of exudate volume with 0.68 mL of control (injected intrapleurally). The gist of the method:
as §1

Test [9] relates to Rattus norvegicus. In words: Antiinflammatory activity on Carrageenan rat's paw edema(CPE) after peroral administration of 100 mg/kg dose with control swelling of 69.9%.
Test [10] has as its system Rattus norvegicus. As to the kind of experiment: Compound was tested for the inhibition of rat reversed passive Arthus pleurisy after peroral administration of 30 mg/kg dose at 0.33 mL of exudate volume with 0.68 mL of control (injected intrapleurally). The gist of the method:
(§4)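 Male Wistar rats (about 250 g) under ether received 0.2 mL rabbit anti-egg-albumin antiserum intrapleurally. Thirty min later they got 15 mg EA/100 g body weight in 0.1 mL saline iv. Compounds were given orally beforehand. Rats were killed 4.5 h after induction and the thoracic cavity rinsed with 5 mL saline. Exudate volume and infiltrated cell count were read as mean ± SE. % inhibition is versus control.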

Test [11] concerns Rattus norvegicus. As to the kind of experiment: Compound was tested for the inhibition of rat reversed passive Arthus pleurisy after peroral administration of 3 mg/kg dose at 3.17*10e6 no of cells with 3.24*10e6 cells of control. The gist of the method: as §4
Test [12] deals with Rattus norvegicus. As to the kind of experiment: Compound was tested for the inhibition of rat reversed passive Arthus pleurisy after peroral administration of 10 mg/kg dose at 3.18*10e6 no of cells with 3.24*10e6 cells of control. The essentials:
as §1

Test [13] has as its system Rattus norvegicus. In words: Compound was tested for the inhibition of rat reversed passive Arthus pleurisy after peroral administration of 10 mg/kg dose at 0.44 mL of exudate volume with 0.68 mL of control (injected intrapleurally). The essentials: as §1
In test [14] the test system is Rattus norvegicus. In words: Compound was tested for the inhibition of arachidonic acid-induced rat's paw edema(APE) after peroral administration of 100 mg/kg dose with control swelling of 51.6%. The gist of the method: (§5)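 Test: arachidonic acid paw edema in male Wistar rats of about 150 g. Oral dosing in 5% arabic gum came 1 h before subplantar injection of 1% arachidonic acid sodium salt in 0.1 mL saline into the hind paw. Plethysmograph paw volume was read before dosing and 1 h post-irritant, and edema = volume difference. % inhibition was taken from mean swelling against controls.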

The subject of test [15] is Rattus norvegicus. As to the kind of experiment: Compound was tested for the inhibition of arachidonic acid-induced rat's paw edema(APE) after peroral administration of 30 mg/kg dose. The essentials: as §5
Test [16] relates to Rattus norvegicus. As to the kind of experiment: Compound was tested for the inhibition of rat reversed passive Arthus pleurisy after peroral administration of 3 mg/kg dose at 0.6 mL of exudate volume with 0.68 mL of control (injected intrapleurally). The essentials: as §4
In test [17] the test system is Rattus norvegicus. In words: Antiinflammatory activity on Carrageenan rat's paw edema(CPE) after peroral administration of 30 mg/kg dose.
The test system of test [18] is Rattus norvegicus. As to the kind of experiment: Compound was tested for the inhibition of rat reversed passive Arthus pleurisy after peroral administration of 100 mg/kg dose at 1.52*10e6 no of cells with 3.24*10e6 cells of control. The gist of the method:
as §1

In test [19] the test system is Rattus norvegicus. As to the kind of experiment: Compound was tested for the inhibition of arachidonic acid-induced rat's paw edema(APE) after peroral administration of 100 mg/kg dose. The essentials:
as §5

Test [20] concerns Rattus norvegicus. As to the kind of experiment: Antiinflammatory activity on Zymosan-induced rat's paw edema(ZPE) after peroral administration of 100 mg/kg dose with control swelling of 66.9%. The gist of the method: as §2
The subject of test [21] is Rattus norvegicus. As to the kind of experiment: Compound was tested for the inhibition of Zymosan-induced rat's paw edema(ZPE) after peroral administration of 30 mg/kg dose. The gist of the method: as §2
Test [22] relates to Rattus norvegicus. In words: Compound was tested for the inhibition of Carrageenan rat's paw edema(CPE) after peroral administration of 30 mg/kg dose.
The test system of test [23] is Rattus norvegicus. In words: Compound was tested for the inhibition of rat reversed passive Arthus pleurisy after peroral administration of 30 mg/kg dose at 2.79*10e6 no of cells with 3.24*10e6 cells of control. The essentials: as §4
Test [24] relates to Rattus norvegicus. In words: Compound was tested for the inhibition of arachidonic acid-induced rat's paw edema(APE) after peroral administration of 30 mg/kg dose with control swelling of 33.8%. The gist of the method:
as §5

As for `O=C(Nc1cccc(Cl)c1)c1c(O)c2cccnc2n(-c2ccccc2)c1=O`, the inhibition in vivo at 100 mg/kg in the test with Rattus norvegicus [1] worked out at 21.7%; in the test on Rattus norvegicus [4], 13.4%; in the test on Rattus norvegicus [5], 7.6%; in the test on Rattus norvegicus [6], 5.2%. For the same compound, the Swelling in the test with Rattus norvegicus [2] came out at 77.9%; in the test with Rattus norvegicus [3] it was 79%.
With `O=C(Cn1c(=O)sc2ccc(Cl)cc21)N1CCN(CCO)CC1` [TIARAMIDE], the Swelling in the test with Rattus norvegicus [7] stood at 56.8%; in the test with Rattus norvegicus [9] it was 60.6%; with Rattus norvegicus [14], 26.7%; with Rattus norvegicus [17], 64%; in the test on Rattus norvegicus [20] it was 51.5%; in the test with Rattus norvegicus [24], 32.1%. The inhibition in vivo at 100 mg/kg with Rattus norvegicus [8] came to 94.9%; with Rattus norvegicus [18], 67.2%; in the test on Rattus norvegicus [4] it was 13.3%; in the test on Rattus norvegicus [19] it was 48.3%; with Rattus norvegicus [5], 23%. Further, the inhibition in vivo at 30 mg/kg in the test with Rattus norvegicus [10] turned out to be 59.3%; with Rattus norvegicus [15], 5%; in the test on Rattus norvegicus [21], 15.1%; in the test on Rattus norvegicus [22], 8.4%; in the test on Rattus norvegicus [23], 9.8%. Further, the inhibition in vivo at 3 mg/kg in the test with Rattus norvegicus [11] was found to be 2.7%; with Rattus norvegicus [16], 13.6%. Besides, the inhibition in vivo at 10 mg/kg in the test with Rattus norvegicus [12] was 2.3%; in the test on Rattus norvegicus [13] it was 40.7%.

These data come from ChEMBL document CHEMBL1126267, “A novel synthesis and potent antiinflammatory activity of 4-hydroxy-2(1H)-oxo-1-phenyl-1,8-naphthyridine-3-carboxamides” (1992).
